Laboratory results as given in ChEMBL document CHEMBL1128440 (J Med Chem, 1995).

Assays:
Details in all cases: in vivo
Rattus norvegicus [1] = species on record: Rattus norvegicus; assay: Tissue biodistribution into estrogen-primed immature female rat muscle at 1 hr blocked time interval; type: ADME, organism-based
In short: (§1)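 Immature female Sprague-Dawley rats (25 days old, ≈50 g, five per time point) primed with estradiol, 5 μg sc daily for 2 days in 50% ethanol/sunflower seed oil, used 24 h after the last injection. The 18F-labeled ligand was given iv by tail vein in 10% ethanol/saline. Decapitated at 1 or 3 h; blood and organs weighed and gamma-counted. Reported as %ID/g ± SD, n = 5.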

Rattus norvegicus [2] = species on record: Rattus norvegicus; assay: Tissue biodistribution into estrogen-primed immature female rat muscle at 1 hr low time interval; type: ADME, organism-based; in short: as §1
Rattus norvegicus [3] = species on record: Rattus norvegicus; assay: Tissue biodistribution into estrogen-primed immature female rat muscle at 1 hr time interval; type: ADME, organism-based; in short: as §1
Rattus norvegicus [4] = species on record: Rattus norvegicus; assay: Tissue biodistribution into estrogen-primed immature female rat kidney at 1 hr blocked time interval; type: ADME, organism-based; in short: as §1
Rattus norvegicus [5] = species on record: Rattus norvegicus; assay: Tissue biodistribution into estrogen-primed immature female rat kidney at 1 hr low time interval; type: ADME, organism-based; in short: as §1
Rattus norvegicus [6] = species on record: Rattus norvegicus; assay: Tissue biodistribution into estrogen-primed immature female rat kidney at 1 hr time interval; type: ADME, organism-based; in short: as §1
Rattus norvegicus [7] = species on record: Rattus norvegicus; assay: Tissue biodistribution into estrogen-primed immature female rat kidney at 3 hr time interval; type: ADME, organism-based; in short: as §1
Rattus norvegicus [8] = species on record: Rattus norvegicus; assay: Tissue biodistribution into estrogen-primed immature female rat liver at 1 hr blocked time interval; type: ADME, organism-based; in short: as §1
Rattus norvegicus [9] = species on record: Rattus norvegicus; assay: Tissue biodistribution into estrogen-primed immature female rat liver at 1 hr low time interval; type: ADME, organism-based; in short: as §1
Rattus norvegicus [10] = species on record: Rattus norvegicus; assay: Tissue biodistribution into estrogen-primed immature female rat liver at 1 hr time interval; type: ADME, organism-based; in short: as §1
Rattus norvegicus [11] = species on record: Rattus norvegicus; assay: Tissue biodistribution into estrogen-primed immature female rat liver at 3 hr time interval; type: ADME, organism-based; in short: as §1
Rattus norvegicus [12] = species on record: Rattus norvegicus; assay: Tissue biodistribution into estrogen-primed immature female rat lung at 1 hr blocked time interval; type: ADME, organism-based; in short: as §1
Rattus norvegicus [13] = species on record: Rattus norvegicus; assay: Tissue biodistribution into estrogen-primed immature female rat lung at 1 hr low time interval; type: ADME, organism-based; in short: as §1
Rattus norvegicus [14] = species on record: Rattus norvegicus; assay: Tissue biodistribution into estrogen-primed immature female rat lung at 1 hr time interval; type: ADME, organism-based; in short: as §1
Rattus norvegicus [15] = species on record: Rattus norvegicus; assay: Tissue biodistribution into estrogen-primed immature female rat muscle at 3 hr time interval; type: ADME, organism-based; in short: as §1
Rattus norvegicus [16] = species on record: Rattus norvegicus; assay: Tissue biodistribution into estrogen-primed immature female rat ovaries at 1 hr blocked time interval; type: ADME, organism-based; in short: as §1
Rattus norvegicus [17] = species on record: Rattus norvegicus; assay: Tissue biodistribution into estrogen-primed immature female rat ovaries at 1 hr low time interval; type: ADME, organism-based, Female gonad; in short: as §1
Rattus norvegicus [18] = species on record: Rattus norvegicus; assay: Tissue biodistribution into estrogen-primed immature female rat ovaries at 1 hr time interval; type: ADME, organism-based, Female gonad; in short: as §1
Rattus norvegicus [19] = species on record: Rattus norvegicus; assay: Tissue biodistribution into estrogen-primed immature female rat ovaries at 3 hr time interval; type: ADME, organism-based, Female gonad; in short: as §1
Rattus norvegicus [20] = species on record: Rattus norvegicus; assay: Tissue biodistribution into estrogen-primed immature female rat uterus at 1 hr blocked time interval; type: ADME, organism-based; in short: as §1
Rattus norvegicus [21] = species on record: Rattus norvegicus; assay: Tissue biodistribution into estrogen-primed immature female rat uterus at 1 hr low time interval; type: ADME, organism-based; in short: as §1
Rattus norvegicus [22] = species on record: Rattus norvegicus; assay: Tissue biodistribution into estrogen-primed immature female rat uterus at 1 hr time interval; type: ADME, organism-based; in short: as §1
Rattus norvegicus [23] = species on record: Rattus norvegicus; assay: Tissue biodistribution into estrogen-primed immature female rat uterus at 3 hr time interval; type: ADME, organism-based; in short: as §1
Rattus norvegicus [24] = species on record: Rattus norvegicus; assay: Tissue biodistribution into estrogen-primed immature female rat uterus/blood at 1 hr blocked time interval; type: ADME, organism-based; in short: as §1
Rattus norvegicus [25] = species on record: Rattus norvegicus; assay: Tissue biodistribution into estrogen-primed immature female rat uterus/blood at 1 hr low time interval; type: ADME, organism-based; in short: as §1
Rattus norvegicus [26] = species on record: Rattus norvegicus; assay: Tissue biodistribution into estrogen-primed immature female rat uterus/blood at 1 hr time interval; type: ADME, organism-based; in short: as §1

An Injected dose/g (Rattus norvegicus [1]) of 0.54%, an Injected dose/g (Rattus norvegicus [2]) of 0.25% and an Injected dose/g (Rattus norvegicus [3]) of 0.64% were found for `CC1(c2ccco2)O[C@@H]2CC3C4CCC5=CC(=O)CC[C@@H]5C4CC[C@]3(C)[C@]2(C(=O)CF)O1` (stereo partly specified) in this work. The Injected dose/g (Rattus norvegicus [4]) was 1.84%, the Injected dose/g (Rattus norvegicus [5]) was 0.97% and the Injected dose/g (Rattus norvegicus [6]) was 1.59%. For the same compound, the Injected dose/g (Rattus norvegicus [7]) was 0.76%, the Injected dose/g (Rattus norvegicus [8]) was 1.52% and the Injected dose/g (Rattus norvegicus [9]) was 0.68%. It also gave an Injected dose/g (Rattus norvegicus [10]) of 1.26%, an Injected dose/g (Rattus norvegicus [11]) of 1.61% and an Injected dose/g (Rattus norvegicus [12]) of 1.16%. It also gave an Injected dose/g (Rattus norvegicus [13]) of 1.23%, an Injected dose/g (Rattus norvegicus [14]) of 1.92% and an Injected dose/g (Rattus norvegicus [15]) of 0.2%. For the same compound, the Injected dose/g (Rattus norvegicus [16]) was 1.52%, the Injected dose/g (Rattus norvegicus [17]) was 1.58% and the Injected dose/g (Rattus norvegicus [18]) was 3.04%. It also gave an Injected dose/g (Rattus norvegicus [19]) of 2.66%, an Injected dose/g (Rattus norvegicus [20]) of 1.43% and an Injected dose/g (Rattus norvegicus [21]) of 3.46%. For the same compound, the Injected dose/g (Rattus norvegicus [22]) was 6.51%, the Injected dose/g (Rattus norvegicus [23]) was 8.65% and the uterus/blood ratio (Rattus norvegicus [24]) was 2.47. The Injected dose/g (Rattus norvegicus [25]) was 10% and the “Uterus to blood concentration ratio” value (Rattus norvegicus [26]) was 20.09%.
